{"source": "ChEMBL document CHEMBL1157855", "about": "“Synthesis and biological activity of n-butylphthalide derivatives” (Eur J Med Chem, 2010)", "key": {"Aorta [1]": {"system": "Aorta", "experiment": "Vasorelaxant activity in rat thoracic aorta assessed as relaxation of resting tension"}, "Aorta [2]": {"system": "Aorta", "experiment": "Vasorelaxant activity in rat thoracic aorta assessed as inhibition of norepinephrine-induced contractions Ca2+-free medium", "format": "functional, tissue-based"}, "[3]": {"experiment": "Toxicity in ip dosed mouse", "format": "organism-based", "conditions": "in vivo", "in_short": "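Acute toxicity test in mice with test article given by intraperitoneal injection; read-out was the LD50 (mg/kg).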"}}, "data": [{"smiles": "CCCCC1OC(=O)c2ccc(Cl)cc21", "note": "(stereo not given)", "values": [{"measurement": "Activity", "setting": "Aorta [1]", "value": "Dose-dependent effect"}]}, {"smiles": "CCCCC1OC(=O)c2cc(F)ccc21", "note": "(stereo not given)", "values": [{"measurement": "IC50", "setting": "Aorta [2]", "value": 132, "unit": "µM"}, {"measurement": "inhibition", "setting": "Aorta [2]", "value": "Dose-dependent effect"}, {"measurement": "LD50", "setting": "[3]", "value": 593, "unit": "mg/kg"}]}, {"smiles": "CCCCC1OC(=O)c2ccccc21", "note": "(stereo not drawn) [RAC-3-N-BUTYLPHTHALIDE]", "values": [{"measurement": "IC50", "setting": "Aorta [2]", "value": 130, "unit": "µM"}, {"measurement": "LD50", "setting": "[3]", "value": 751, "unit": "mg/kg"}]}, {"smiles": "CCCCC1OC(=O)c2ccc(Br)cc21", "note": "(stereo not given)", "values": [{"measurement": "Activity", "setting": "Aorta [1]", "value": "Dose-dependent effect"}]}, {"smiles": "CCCCC1OC(=O)c2cc(Br)ccc21", "note": "(stereo not given)", "values": [{"measurement": "IC50", "setting": "Aorta [2]", "value": 107, "unit": "µM"}, {"measurement": "inhibition", "setting": "Aorta [2]", "value": "Dose-dependent effect"}, {"measurement": "LD50", "setting": "[3]", "value": "> 1000", "unit": "mg/kg"}]}]}
